As usually defined, the IC50 is the concentration that inhibits the measured activity by half. A lower IC50 goes with greater potency in that assay. The MIC is the smallest concentration in the dilution series that meets the test's criterion for growth inhibition.

This is an account of results in ChEMBL document CHEMBL1153089, “Synthesis, antibacterial activities and molecular docking studies of peptide and Schiff bases as targeted antibiotics” (Bioorg Med Chem, 2009).

For test [1], the target named is T1, 3-oxoacyl-[acyl-carrier-protein] synthase 3 (Escherichia coli, UniProt C3TDZ2).
T1 sequence (C3TDZ2 whole entry): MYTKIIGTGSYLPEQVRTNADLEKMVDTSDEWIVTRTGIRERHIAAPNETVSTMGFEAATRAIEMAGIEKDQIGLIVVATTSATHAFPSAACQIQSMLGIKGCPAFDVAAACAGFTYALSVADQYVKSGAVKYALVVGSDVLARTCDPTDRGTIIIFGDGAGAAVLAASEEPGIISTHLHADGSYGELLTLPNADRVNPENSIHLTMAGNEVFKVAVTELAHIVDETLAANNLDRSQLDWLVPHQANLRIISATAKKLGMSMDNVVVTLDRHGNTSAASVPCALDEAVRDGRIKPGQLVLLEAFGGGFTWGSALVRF
As to the kind of experiment: Inhibition of Escherichia coli Beta-ketoacyl-ACP synthase III expressed in Escherichia coli BL21 (DE3) by liquid scintillation counting. The method, boiled down: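 His-tagged E. coli KAS III from pET30 in BL21(DE3), purified on Ni-NTA and stored in 20 mM Tris pH 7.6, 100 mM NaCl, 1 mM DTT, 20% glycerol. The radiometric assay precipitated product with ice-cold 10% TCA and redissolved it in 0.5 M NaOH. ³H incorporation was counted by liquid scintillation. Inhibitors were added from DMSO stock, with final DMSO ≤2%. IC50 was determined.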

For a further test, the system named is Escherichia coli. As to the kind of experiment: Antimicrobial activity against Escherichia coli ATCC 35218 after 24 hrs by MTT assay. The format is functional. The settings on record: ATCC 35218, 24 h. The procedure, abridged: (§1)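 MIC by broth microdilution in Mueller–Hinton medium. Compounds were serially diluted in DMSO in the medium. Inoculum was about 10⁵ cfu/mL. Plates were incubated at 37 °C for 24 h. MIC was read visually with MTT colorimetric staining.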
Background: Tetrazolium dyes change colour on reduction, which living cells bring about.

The subject of another test is Pseudomonas aeruginosa. As to the kind of experiment: Antimicrobial activity against Pseudomonas aeruginosa ATCC 13525 after 24 hrs by MTT assay. The format is functional. The following applies: ATCC 13525, 24 h. The method, boiled down: as §1
Another test concerns Bacillus subtilis. As to the kind of experiment: Antimicrobial activity against Bacillus subtilis ATCC 6633 after 24 hrs by MTT assay. Type of test: functional. The following applies: ATCC 6633, 24 h. The procedure, abridged:
as §1

The next test deals with Staphylococcus aureus. In words: Antimicrobial activity against Staphylococcus aureus ATCC 6538 after 24 hrs by MTT assay. The format is functional. The settings on record: ATCC 6538, 24 h. The procedure, abridged:
as §1

Each structure is given as a SMILES string. In brackets after ≈: the same amount, converted by molar mass.

In test [1], `Oc1ccccc1/C=N/CCCCCC/N=C/c1ccccc1O` gave an IC50 of 44.6 µM.

For the molecule `O=C(NCCCCCCNC(=O)c1ccccc1O)c1ccccc1O`, the IC50 in test [1] is greater than 140 µM.

On to `O=C(NCCCNC(=O)c1ccccc1O)c1ccccc1O`, for which the IC50 in test [1] was 41.8 µM.

For the molecule `O=C(NCC/N=C/c1cc(I)ccc1O)c1ccccc1O`, in test [1], the IC50 is 2.75 µM. Besides, the MIC with Escherichia coli was 25 µg/mL (≈ 60.9 µM); against Pseudomonas aeruginosa, greater than 50 µg/mL; against Bacillus subtilis, greater than 50 µg/mL; in the test on Staphylococcus aureus, 25 µg/mL (≈ 60.9 µM).

Take `O=C(NCC/N=C/c1cc(Cl)cc(Cl)c1O)c1ccccc1O`: the IC50 in test [1] was 7.08 µM. The MIC with Escherichia coli is 1.56 µg/mL (≈ 4.42 µM); in the test with Pseudomonas aeruginosa it was greater than 50 µg/mL; against Bacillus subtilis it was 3.13 µg/mL (≈ 8.86 µM); against Staphylococcus aureus, greater than 50 µg/mL.

`O=C(NCCCC/N=C/c1cc(Br)ccc1O)c1ccccc1O` gave an IC50 in test [1] of 16 µM.

As for `O=C(NCCCCCC/N=C/c1cc(F)ccc1O)c1ccccc1O`, the IC50 in test [1] is 112 µM.

The molecule `Oc1ccccc1/C=N/CCC/N=C/c1ccccc1O` gave an IC50 in test [1] of 43.4 µM. Compared with the last molecule, the IC50 is about 2.6-fold lower.

The molecule `O=C(NCC/N=C/c1cc(Br)ccc1O)c1ccccc1O` had an IC50 in test [1] of 17.1 µM.

In turn, `O=C(NCCCC/N=C/c1cc(F)ccc1O)c1ccccc1O` had an IC50 in test [1] of 19.2 µM. This IC50 and that of the molecule before are within 1.5-fold of each other.

In the case of `O=C(NCC/N=C/c1cc(Cl)ccc1O)c1ccccc1O`, the IC50 in test [1] was 8.69 µM.

In test [1], `O=C(NCCCCNC(=O)c1ccccc1O)c1ccccc1O` had an IC50 of 38.3 µM.

For `Oc1ccccc1/C=N/CCCC/N=C/c1ccccc1O`, the IC50 in test [1] is 44 µM.

Consider `O=C(NCCCCCC/N=C/c1cc(Cl)cc(Cl)c1O)c1ccccc1O`, for which the IC50 in test [1] was greater than 122 µM.

With `O=C(NCC/N=C/c1cc(Br)cc(Br)c1O)c1ccccc1O`, inhibition in test [1] was half-maximal at 1.22 µM (IC50). Further, the MIC in the test on Escherichia coli was 6.25 µg/mL (≈ 14.1 µM); against Pseudomonas aeruginosa it was 12.5 µg/mL (≈ 28.3 µM); in the test with Bacillus subtilis it was 1.56 µg/mL (≈ 3.53 µM); with Staphylococcus aureus, 12.5 µg/mL (≈ 28.3 µM).

In turn, `O=C(NCC/N=C/c1cc(I)cc(I)c1O)c1ccccc1O` gave an IC50 in test [1] of 23.7 µM.

In turn, `O=C(NCCCCCC/N=C/c1cc(Br)ccc1O)c1ccccc1O` showed an IC50 in test [1] of 29.9 µM.

In turn, `O=C(NCCC/N=C/c1c(O)ccc2ccccc12)c1ccccc1O` gave an IC50 in test [1] of 8.61 µM. Further, the MIC in the test on Escherichia coli was greater than 50 µg/mL; with Pseudomonas aeruginosa it was 12.5 µg/mL (≈ 35.9 µM); against Bacillus subtilis, 25 µg/mL (≈ 71.8 µM); against Staphylococcus aureus it was 25 µg/mL (≈ 71.8 µM).

Regarding `Oc1ccccc1/C=N/CC/N=C/c1ccccc1O`, the IC50 in test [1] is greater than 186 µM.

In the case of `O=C(NCCC/N=C/c1ccccc1O)c1ccccc1O`, in test [1], the concentration for half-maximal inhibition (IC50) is 41.9 µM. In other words, the double-digit micromolar range.

Take `O=C(NCCCCCC/N=C/c1ccccc1O)c1ccccc1O`: in test [1], inhibition was half-maximal at 65.1 µM (IC50).

In the case of `O=C(NCCCCCC/N=C/c1cc(Br)cc(Br)c1O)c1ccccc1O`, the IC50 in test [1] is 12.5 µM.

On to `O=C(NCCCCCC/N=C/c1cc(I)cc(I)c1O)c1ccccc1O`, for which, in test [1], the IC50 was 25.8 µM.

The molecule `O=C(NCCCCCC/N=C/c1c(O)ccc2ccccc12)c1ccccc1O` returned a half-maximal inhibitory concentration (IC50) in test [1] greater than 128 µM.

`O=C(NCCC/N=C/c1cc(Cl)cc(Cl)c1O)c1ccccc1O` gave an IC50 in test [1] of 7.49 µM.

In the case of `O=C(NCCC/N=C/c1cc(Br)cc(Br)c1O)c1ccccc1O`, it took 13.8 µM to reach half-maximal inhibition in test [1] (IC50).

`O=C(NCC/N=C/c1ccccc1O)c1ccccc1O` had an IC50 in test [1] of 25.5 µM.

`O=C(NCCC/N=C/c1cc(F)ccc1O)c1ccccc1O` had an IC50 in test [1] of 5.56 µM. Also, the MIC with Escherichia coli was found to be 3.13 µg/mL (≈ 9.89 µM); with Pseudomonas aeruginosa, 1.56 µg/mL (≈ 4.93 µM); against Bacillus subtilis, 25 µg/mL (≈ 79 µM); with Staphylococcus aureus it was 1.56 µg/mL (≈ 4.93 µM).

Turning to `O=C(NCC/N=C/c1c(O)ccc2ccccc12)c1ccccc1O`, in test [1], the IC50 was 29.2 µM.

As for `O=C(NCCNC(=O)c1ccccc1O)c1ccccc1O`, in test [1], the IC50 is 55 µM.

On to `O=C(NCCCCCC/N=C/c1cc(I)ccc1O)c1ccccc1O`, for which, in test [1], the IC50 was 56.9 µM.

`O=C(NCCC/N=C/c1cc(I)cc(I)c1O)c1ccccc1O`: 23.5 µM corresponded to half-maximal inhibition in test [1] (IC50).

`O=C(NCCC/N=C/c1cc(I)ccc1O)c1ccccc1O` showed an IC50 in test [1] of 3.54 µM. For the same molecule, the MIC in the test with Escherichia coli is 3.13 µg/mL (≈ 7.38 µM); in the test on Pseudomonas aeruginosa, 6.25 µg/mL (≈ 14.7 µM); in the test with Bacillus subtilis, 25 µg/mL (≈ 58.9 µM); against Staphylococcus aureus it was greater than 50 µg/mL.

Take `O=C(NCC/N=C/c1cc(F)ccc1O)c1ccccc1O`: the IC50 in test [1] is 34.2 µM. In other words, the double-digit micromolar range.

On to `O=C(NCCCC/N=C/c1ccccc1O)c1ccccc1O`, for which the IC50 in test [1] is 43.4 µM.

`O=C(NCCC/N=C/c1cc(Br)ccc1O)c1ccccc1O` gave an IC50 in test [1] of 0.875 µM. Further, the MIC with Escherichia coli was 0.39 µg/mL (≈ 1.03 µM); against Pseudomonas aeruginosa, 3.13 µg/mL (≈ 8.3 µM); against Bacillus subtilis, 1.56 µg/mL (≈ 4.14 µM); against Staphylococcus aureus, 3.13 µg/mL (≈ 8.3 µM).

As to `O=C(NCCCC/N=C/c1cc(Cl)cc(Cl)c1O)c1ccccc1O`, the IC50 in test [1] is 7.74 µM.

With `O=C(NCCCC/N=C/c1cc(Br)cc(Br)c1O)c1ccccc1O`, in test [1], the midpoint of inhibition, the IC50, lay at 6.61 µM.

Regarding `O=C(NCCCC/N=C/c1cc(I)cc(I)c1O)c1ccccc1O`, the IC50 in test [1] was 11.1 µM. Against the preceding molecule, the IC50 is about 1.7-fold higher.

Consider `O=C(NCCCC/N=C/c1c(O)ccc2ccccc12)c1ccccc1O`, for which, in test [1], the IC50 is 8.55 µM.

`O=C(NCCCC/N=C/c1cc(Cl)ccc1O)c1ccccc1O` had an IC50 in test [1] of 6.69 µM. Moreover, the MIC is greater than 50 µg/mL in the test with Escherichia coli, 12.5 µg/mL (≈ 36 µM) in the test with Pseudomonas aeruginosa, 25 µg/mL (≈ 72.1 µM) against Bacillus subtilis and 25 µg/mL (≈ 72.1 µM) against Staphylococcus aureus.

`O=C(NCCCCCC/N=C/c1cc(Cl)ccc1O)c1ccccc1O` gave an IC50 in test [1] of 26.7 µM.

On to `O=C(NCCC/N=C/c1cc(Cl)ccc1O)c1ccccc1O`, for which, in test [1], the IC50 was 4.93 µM. Further, the MIC against Escherichia coli was 25 µg/mL (≈ 75.1 µM); with Pseudomonas aeruginosa, greater than 50 µg/mL; with Bacillus subtilis, greater than 50 µg/mL; against Staphylococcus aureus it was greater than 50 µg/mL.

Molecule `O=C(NCCCC/N=C/c1cc(I)ccc1O)c1ccccc1O` had an IC50 in test [1] of 1.48 µM. Also, the MIC against Escherichia coli was 6.25 µg/mL (≈ 14.3 µM); against Pseudomonas aeruginosa it was 3.13 µg/mL (≈ 7.14 µM); in the test on Bacillus subtilis it was 1.56 µg/mL (≈ 3.56 µM); in the test on Staphylococcus aureus, greater than 50 µg/mL.
